In the library only some 3.8% were active in any assay of this set; here they are far more common.
OX1R antag-1 – antagonists of human orexin 1 receptor (OX1R) | Orexin/Hypocretin receptor type 1 (Homo sapiens), O43613 | OX1R-expressing cells, FRET antagonist read-out | inhibition, % at 6.6 µM | actives 1.8% (n = 330,000) | AID 485270, 2010; in the data active = inhibition mostly above about 38%, no sharp cut-off; inactive = mostly below about 40%;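 note: 0% = agonist challenge alone and 100% = reference antagonist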
CHO parental Ca – ATP-evoked calcium signal inhibitors, parental CHO, primary screen, counter-screen for OX1R antagonist project, cell-based, fluorescence, Fluo-8 calcium dye; inhibition, % at 5.6 µM; parental CHO-K1, ATP-induced calcium, Fluo-8 fluorescence; actives 0.63% (n = 330,000);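 active = inhibition above that plate's mean sample inhibition plus 3 SD, cut at about 26% in these data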;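 note: 0% = ATP-challenged DMSO wells and 100% = DMSO wells without ATP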
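Test system: untransfected parental CHO cell line. Compound: one dose, 5.6 µM nominal. Detection: intracellular calcium via Fluo-8 no-wash fluorescent dye. Measure: % inhibition. Benchmarks: ATP-challenged DMSO wells low, unchallenged DMSO wells high.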
GPR7 antag – GPR7 receptor antagonists, primary screen, cell-based, fluorescence, single concentration; actives 1.1% (n = 290,000); GPR7-expressing cells, fluorescence antagonist assay; Neuropeptides B/W receptor type 1 (Homo sapiens), P48145; AID 1861, 2009; inhibition, % at 4.4 µM; in the data active = inhibition above about 16%, passing the limit was not always enough;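 note: cells stimulated with the agonist NPW; 0% = agonist with vehicle and 100% = vehicle without agonist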
Target sequence (P48145 whole entry, looked up): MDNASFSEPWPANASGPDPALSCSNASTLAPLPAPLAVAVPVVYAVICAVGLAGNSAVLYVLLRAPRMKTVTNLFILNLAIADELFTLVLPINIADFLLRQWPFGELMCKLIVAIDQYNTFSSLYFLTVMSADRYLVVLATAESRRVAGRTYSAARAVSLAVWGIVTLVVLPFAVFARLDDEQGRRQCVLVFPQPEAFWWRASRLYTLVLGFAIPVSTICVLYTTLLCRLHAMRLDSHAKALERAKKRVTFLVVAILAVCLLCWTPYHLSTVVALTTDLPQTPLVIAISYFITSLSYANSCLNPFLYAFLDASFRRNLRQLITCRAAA
OX1R antag-2 – OX1R (HCRTR1) antagonists, primary screen, fluorescence, CHO/OX1R cells, Fluo-8 calcium, orexin A; Fluo-8 calcium fluorescence; inhibition, % at 5 µM; actives 0.43% (n = 330,000);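 active = inhibition above its plate's threshold, mean inhibition of all tested compounds on the plate plus 3 SD, cut at about 37% in these data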;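 note: 0% = orexin A challenge wells and 100% = SB-334867-A antagonist wells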
MPTP block – mitochondrial permeability transition pore inhibitors, primary screen, biochemical, isolated mouse mitochondria, absorbance | Ca2+ swelling absorbance, 30 min | inhibition, % at 10 µM | actives 1.4% (n = 360,000) | AID 602449, 2012;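 active = inhibition of 50% or more, scaled per plate between neutral and stimulator controls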;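 note: 0% = DMSO wells given calcium and 100% = 1 mM EGTA wells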
GPR7 antag conf – GPR7 receptor antagonists, confirmation, cell-based, fluorescence, single concentration; shares compounds with GPR7 antag; GPR7-expressing cells, calcium fluorescence antagonist mode; inhibition, % at 4.4 µM; actives 52% (n = 2,400); in the data active = inhibition above about 24%;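 note: stimulated with the GPR7 agonist NPW; 0% = agonist plus vehicle and 100% = vehicle alone without agonist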
MCHR1 antag – MCHR1 antagonists in cells, counter-screen for GPR7 antagonist project, cell-based, fluorescence, human; shares compounds with GPR7 antag; MCHR1-expressing cells, fluorescence antagonist assay; inhibition, % at 4.4 µM; actives 62% (n = 2,400); in the data active = inhibition above about 22%;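 note: 0% = vehicle with agonist and 100% = vehicle without agonist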
* marks the source's active call; other numbers are inactive results; . = no result shown.

SMILES	OX1R antag-1	CHO parental Ca	GPR7 antag	OX1R antag-2	MPTP block	GPR7 antag conf	MCHR1 antag
CCCC(=O)Nc1cccc(NC(=O)c2ccc(C)c([N+](=O)[O-])c2)c1	23.0	-3.9	0.8	-25.7	0.3	.	.
CCS(=O)(=O)c1ncc(Cl)c(C(=O)Nc2ccc(S(=O)(=O)N3CCCC(C)C3)cc2)n1 (configuration not stated)	30.7	46.8*	59.4*	41.4*	-2.5	86.0*	97.2*
CCN(CC(=O)Nc1cc(Cl)ccc1C)c1ncnc2sc(C)c(C)c12	25.4	-15.8	22.8*	-21.6	8.0	10.7	44.5*
CCC(=O)NC(=S)Nc1ccc(NC(=O)c2ccc(OC)cc2)cc1	15.3	5.6	-10.2	4.9	2.7	.	.
FC(F)(F)c1nnc(N2CCN(c3ccc(Cl)cc3)CC2)s1	5.6	-11.8	7.7	-5.0	1.1	.	.
O=C(NCc1cc(Cl)cc(Cl)c1)c1ccc2nc(COCCO)[nH]c2c1	.	.	.	.	-1.4	.	.
CC1(C)CC(C(CCN(Cc2ccccc2)C(=O)c2ccco2)c2ccc(F)cc2)CCO1 (configuration not stated)	8.2	-10.5	31.1*	-2.9	1.3	37.2*	60.5*
O=C(NC1CCCCC1)C1c2ccccc2OCC(=O)N1Cc1ccccc1 (configuration not stated)	.	.	.	.	0.0	.	.
CO[C@H]1CN(C)C(=O)c2ccc(NC(=O)c3ccc4c(c3)OCO4)cc2OC[C@H](C)N(CC2CC2)C[C@@H]1C	.	.	.	.	3.5	.	.
O=C(NN1CCCCC1)NN1CCCCC1	.	.	.	.	-0.2	.	.
COc1ccc(-n2c(SCCC#N)nnc2-c2cc(Cl)ccc2OC)cc1Cl	5.6	-8.0	24.4*	-26.3	0.9	40.1*	45.9*
COc1ccc(S(=O)(=O)N2CCC(C(=O)NCc3ccco3)CC2)cc1	18.2	-12.5	80.3*	-19.2	0.7	24.3*	2.3
Cc1cc(F)ccc1-c1cc(C(=O)NC(C)C)[nH]n1	.	.	.	.	0.2	.	.
CCCCCCCCCCOC(=O)Cn1c(COc2ccccc2)[n+](C)c2ccccc21	10.9	62.3*	71.3*	72.5*	4.7	77.4*	93.6*
COc1ccc(CNS(=O)(=O)NCc2ccc(C)cc2)cc1OC	27.4	11.6	-3.1	-8.3	49.1	.	.
COc1ccc(N2CCN(c3oc(COc4ccc(Cl)cc4)nc3C#N)CC2)cc1	21.1	3.5	38.9*	-3.5	1.6	40.1*	32.7*
Cc1cccc(N2CCN(C(=O)c3ccc(S(=O)(=O)N(C)c4ccccc4)cc3)CC2)c1C	20.1	-13.5	.	27.0	-0.5	.	.
COc1ccc(N2C(=NC(=O)C3CCCO3)SC3CS(=O)(=O)CC32)cc1 (configuration not stated)	14.0	-0.4	-9.1	-20.8	-0.5	.	.
COc1ccccc1OCCn1c(=O)sc2ccccc21	3.5	-7.8	2.8	-13.6	2.5	.	.
O=C(Nc1nc2c(F)cc(F)cc2s1)C1CC1	2.1	0.9	22.7*	-8.6	-1.1	19.5	33.8*
O=C(Nc1ccccc1C(=O)N/N=C/c1ccco1)c1ccc(F)cc1	3.1	-12.6	-3.0	-27.0	-0.8	.	.
CC(=O)Oc1ccc(C(=O)Nc2ccc(C3(C#N)CCCC3)cc2)cc1	12.3	1.2	-13.0	-8.8	0.7	.	.
OCc1ccccc1N=c1ssnc1Cl	12.1	-23.4	31.1*	4.1	.	3.6	17.5
c1ccc(CNc2c3c(nc4ncnn24)CCC3)cc1	12.7	-7.7	-5.6	-17.1	0.3	.	.
CC(C)(C)c1ccc(-c2nc(NCc3cccnc3)c3ccccc3n2)cc1	5.4	-19.6	22.6*	-60.3	3.3	41.3*	29.8*

From PubChem
